Measurements reported in article PMC11827156 (Malaria Journal, 2025).

Tests used:
Assay type in all cases: cell-based, Plasmodium falciparum
P. falciparum 3D7 [1] = experiment: Competition of TCAMS compounds; details: for effect on the increase in parasitaemia promoted by melatonin: 2.5 nM compound with 100 nM melatonin; for effect on the increase in parasitaemia promoted by melatonin / effect on the increase in parasitaemia promoted by serotonin: 48 h; for effect on the increase in parasitaemia promoted by serotonin: 2.5 nM compound with 250 nM serotonin; for classification on the serotonin/melatonin pathway in the parasite: from effects in presence and absence of serotonin or melatonin
Procedure, shortened: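 Asynchronous P. falciparum 3D7 cultures (1% parasitaemia, 2% haematocrit) were given 2.5 nM test compound with or without 250 nM serotonin or 100 nM melatonin. Incubation was 48 h at 37 °C under mixed gas, with a DMSO solvent control. Cells were stained with SYBR Green-I (1:10,000) and MitoTracker Deep Red (50 nM) for 20 min at 37 °C, then parasitaemia was read by flow cytometry. Survival is relative to solvent; triplicate, 3 independent experiments.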

P. falciparum 3D7 [2] = details: read-out: IC50 (nM) 3D7; Table 1; asynchronous culture, 72 h, 0.0019–2 µM; ± standard error of the mean
P. falciparum 3D7 [3] = details: 2.5 nM compound alone, 48 h

| Compound | effect on the increase in parasitaemia promoted by melatonin (P. falciparum 3D7 [1]) | effect on the increase in parasitaemia promoted by serotonin (P. falciparum 3D7 [1]) | classification on the serotonin/melatonin pathway in the parasite (P. falciparum 3D7 [1]) | IC50 (P. falciparum 3D7 [2]) [nM] | effect on parasitaemia compared with the control (P. falciparum 3D7 [3]) |
| --- | --- | --- | --- | --- | --- |
| O=C(/C=C/c1ccc(Cl)c(Cl)c1)Nc1cccc(CN2CCC(c3c[nH]c4ccc(O)cc34)CC2)c1 [TCMDC-139634, Oc1ccc2[nH]cc(C3CCN(Cc4cccc(NC(= O)\C = C\c5ccc(Cl)c(Cl)c5)c4)CC3)c2c1] | could inhibit the increase in parasitaemia promoted by melatonin thoroughly | able to inhibit the increase in parasitaemia | potential partial agonists of this pathway in the parasite | 346 ± 47.5 | induced a significant increase in parasitaemia |
| O=C(/C=C/c1ccc(Cl)c(Cl)c1)N1CCC(CN2CCC(c3c[nH]c4ccc(O)cc34)CC2)CC1 [TCMDC-139786, Oc1ccc2[nH]cc(C3CCN(CC4CCN(CC4)C(= O)\C = C\c4ccc(Cl)c(Cl)c4)CC3)c2c1] | could inhibit the increase in parasitaemia promoted by melatonin thoroughly | partially inhibited the increase in parasitaemia promoted by serotonin | potential partial agonists of this pathway in the parasite | 138 ± 23.9 | induced a significant increase in parasitaemia |
| CS(=O)(=O)Nc1ccc2[nH]cc(C3CCN(CC4CCN(C(=O)/C=C/c5ccc(Cl)c(Cl)c5)CC4)CC3)c2c1 [TCMDC-139813, CS(= O)(= O)Nc1ccc2[nH]cc(C3CCN(CC4CCN(CC4)C(= O)\C = C\c4ccc(Cl)c(Cl)c4)CC3)c2c1] | able to inhibit the increase in parasitaemia partially | partially inhibited the increase in parasitaemia promoted by serotonin |  | 116 ± 49.1 | did not significantly affect parasitaemia compared with the control |
| Cc1[nH]c2ccc(O)cc2c1C1CCN(CC2CCN(C(=O)/C=C/c3ccc(Cl)c(Cl)c3)CC2)CC1 [TCMDC-140219, Cc1[nH]c2ccc(O)cc2c1C1CCN(CC2CCN(CC2)C(= O)\C = C\c2ccc(Cl)c(Cl)c2)CC1] | able to inhibit the increase in parasitaemia partially | able to inhibit the increase in parasitaemia | potential full antagonists of the pathway | 101 ± 22.9 | did not significantly affect parasitaemia compared with the control |
| O=c1c(NCCCN(Cc2ccc(F)cc2)c2ccccn2)c(NCc2ccncc2)c1=O [TCMDC-142310, Fc1ccc(CN(CCCNc2c(NCc3ccncc3)c(= O)c2 = O)c2ccccn2)cc1] | able to inhibit the increase in parasitaemia partially | able to inhibit the increase in parasitaemia | potential partial agonists of this pathway in the parasite | 100 ± 23.6 | induced a significant increase in parasitaemia |
